Where “and” joins values, the source holds several entries; their conditions need not be identical. Equal entries are not always repeated. Where two headings read alike, the source gives them in different places.
What was measured:
COS‐hFAAH cells = experiment: Quantification of compounds in COS‐hFAAH supernatant, cell lysates and medium; type: in vitro ADME; conditions: 1, 3 and 24 hr
[1] = target: T1, human recombinant fatty acid amide hydrolase (FAAH) (Homo sapiens, UniProt O00519); experiment: FAAH activity in intact COS‐hFAAH cells; type: cell-based
T1 sequence (O00519 1-579): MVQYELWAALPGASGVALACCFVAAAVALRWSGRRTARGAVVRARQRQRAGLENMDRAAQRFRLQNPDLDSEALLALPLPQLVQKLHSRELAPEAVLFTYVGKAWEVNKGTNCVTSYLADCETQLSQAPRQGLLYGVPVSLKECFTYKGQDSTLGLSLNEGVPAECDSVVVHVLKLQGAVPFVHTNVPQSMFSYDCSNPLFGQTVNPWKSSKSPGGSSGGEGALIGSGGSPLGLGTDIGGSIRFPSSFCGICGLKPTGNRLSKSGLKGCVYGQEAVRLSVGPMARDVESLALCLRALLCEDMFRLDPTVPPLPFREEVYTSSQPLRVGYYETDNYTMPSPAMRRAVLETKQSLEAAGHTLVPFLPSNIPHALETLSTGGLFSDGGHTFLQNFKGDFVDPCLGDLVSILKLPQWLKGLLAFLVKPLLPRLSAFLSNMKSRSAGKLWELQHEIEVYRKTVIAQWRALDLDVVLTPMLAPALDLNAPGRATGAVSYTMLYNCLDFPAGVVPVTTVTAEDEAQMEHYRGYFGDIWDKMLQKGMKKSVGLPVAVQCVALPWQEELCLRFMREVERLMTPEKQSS

[2] = target: T2, mouse liver fatty acid amide hydrolase (FAAH) (Mus musculus, UniProt O08914); experiment: Ex vivo FAAH activity in mouse liver after oral administration; conditions: for ED50 [95% CI] Liver: 8 hr after oral administration
T2 sequence (O08914 1-579): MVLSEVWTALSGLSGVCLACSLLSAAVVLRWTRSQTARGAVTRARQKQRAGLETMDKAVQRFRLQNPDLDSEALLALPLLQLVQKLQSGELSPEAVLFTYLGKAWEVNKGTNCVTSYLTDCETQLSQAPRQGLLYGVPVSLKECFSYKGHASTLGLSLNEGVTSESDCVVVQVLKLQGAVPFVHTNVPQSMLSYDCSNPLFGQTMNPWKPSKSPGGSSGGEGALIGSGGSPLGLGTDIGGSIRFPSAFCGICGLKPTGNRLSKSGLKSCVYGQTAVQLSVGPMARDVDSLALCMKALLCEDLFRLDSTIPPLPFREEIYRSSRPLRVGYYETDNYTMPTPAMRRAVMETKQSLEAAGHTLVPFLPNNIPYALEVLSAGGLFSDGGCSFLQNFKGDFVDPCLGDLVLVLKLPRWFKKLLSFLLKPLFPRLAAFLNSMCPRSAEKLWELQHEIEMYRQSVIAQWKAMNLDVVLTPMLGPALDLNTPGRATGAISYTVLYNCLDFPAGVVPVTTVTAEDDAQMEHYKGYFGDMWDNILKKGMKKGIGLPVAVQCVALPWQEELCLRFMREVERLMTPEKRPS
Procedure, shortened: (§1)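 Liver and half-brain were collected into FAAH membrane buffer (3 mM MgCl2, 1 mM EDTA, 50 mM Tris HCl, pH 7.4) and stored at −20°C. Homogenates (15 μg protein brain, 5 μg liver) were pre-incubated 15 min at 37°C. AEA + 3H‑AEA + BSA was added for 10 min (brain) or 7 min (liver), then charcoal. Scintillation counting gave % remaining activity versus controls after blank subtraction.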

[3] = Plasma and brain levels of BIA 10‐2474 and PF‐04457845 in mice; type: in vivo; conditions: mouse; for Tmax / half-life / AUC(0-t) / Cmax: po
[4] = target: T3, rat brain fatty acid amide hydrolase (FAAH) (Rattus norvegicus, UniProt P97612); type: biochemical
T3 sequence (P97612 1-579): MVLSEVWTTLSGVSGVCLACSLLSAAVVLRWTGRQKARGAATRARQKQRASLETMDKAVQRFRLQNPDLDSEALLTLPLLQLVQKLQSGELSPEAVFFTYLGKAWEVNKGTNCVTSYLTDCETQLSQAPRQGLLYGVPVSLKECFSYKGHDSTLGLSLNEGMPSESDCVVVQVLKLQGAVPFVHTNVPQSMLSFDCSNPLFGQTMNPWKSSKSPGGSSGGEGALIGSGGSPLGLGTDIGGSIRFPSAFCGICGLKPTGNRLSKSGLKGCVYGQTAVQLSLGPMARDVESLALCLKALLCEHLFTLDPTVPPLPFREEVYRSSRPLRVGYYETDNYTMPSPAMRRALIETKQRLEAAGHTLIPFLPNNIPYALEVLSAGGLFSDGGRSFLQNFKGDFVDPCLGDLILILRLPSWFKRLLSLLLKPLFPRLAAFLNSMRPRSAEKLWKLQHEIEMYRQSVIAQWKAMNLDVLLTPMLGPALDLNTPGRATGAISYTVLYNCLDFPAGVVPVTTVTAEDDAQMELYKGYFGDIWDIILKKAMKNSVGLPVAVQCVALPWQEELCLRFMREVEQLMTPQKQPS
Procedure, shortened: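 Rat brain membranes from Wistar rats, 10 μg protein, in 1 mM EDTA, 10 mM Tris, pH 7.6. Test compound at 1 nM–10 μM, pre-incubated with enzyme 5–60 min, or reaction started with enzyme when not pre-incubated. Substrate 2 μM AEA + 5 nM 3H‑AEA + 0.1% fatty acid-free BSA, 30 min at room temperature with agitation. Charcoal stop; supernatant 3H‑ethanolamine counted. Blank and vehicle controls; IC50 from normalized variable-slope sigmoidal fit.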

[5] = target: T4, mouse brain fatty acid amide hydrolase (FAAH) (Mus musculus, UniProt O08914); experiment: Ex vivo FAAH activity in mouse brain after oral administration; conditions: for ED50 [95% CI] Brain: 8 hr after oral administration
T4 sequence (O08914 1-579): T2 sequence (O08914 1-579)
Procedure, shortened: as §1

[6] = brain (without cerebellum), 0.3 mg/kg

## O=C(Nc1cccnn1)N1CCC(=Cc2cccc(Oc3ccc(C(F)(F)F)cn3)c2)CC1 [PF‐04457845]
COS‐hFAAH cells
  detection in cell lysates: detected
  stability in cellular media over time: not stable
[1]; read-out: IC50 [95% CI], incubation 1 hr
  IC50: 4.3 nM
[1]; read-out: IC50 [95% CI], incubation 3 hr
  IC50: 3.4 nM
[2]; 0.1 mg·kg^−1 p.o., 48 hr
  liver FAAH activity, % of control levels: 72.3%
[2]; 0.1 mg·kg^−1 p.o., over 24 hr
  inhibition of hepatic FAAH, mean values: above 88.7%
[2]
  ED50 [95% CI] Liver: 2.0 [1.8, 2.2] μg·kg^−1
[3]; 0.03 mg·kg^−1 p.o.
  Plasma AUClast: 4.3 ng·h/mL
  Plasma C max: 1.3 ng/mL
  Plasma t max: 2 h
  detection in the brain: not detectable
[3]; 0.1 mg·kg^−1 p.o.
  Brain AUClast: 22.9 ng·h/g
  Brain C max: 3.7 ng/g
  Brain t max: 2 h
  Plasma AUClast: 238.3 ng·h/mL
  Plasma C max: 38.3 ng/mL
  Plasma t max: 2 h
  brain levels, fold lower than in plasma: approximately 10 fold
[4]; read-out: IC50 [95% CI], pre‐incubation 0 min
  IC50: 3.9 nM
[4]; read-out: IC50 [95% CI], pre‐incubation 5 min
  IC50: 2.8 nM
[4]; read-out: IC50 [95% CI], pre‐incubation 15 min
  IC50: 1.5 nM
[4]; read-out: IC50 [95% CI], pre‐incubation 30 min
  IC50: 2.7 nM
[4]; read-out: IC50 [95% CI], pre‐incubation 45 min
  IC50: 2.7 nM
[4]; read-out: IC50 [95% CI], pre‐incubation 60 min
  IC50: 2 nM
[5]; 0.1 mg·kg^−1 p.o., 48 hr
  brain FAAH activity, % of control levels: 43.8%
[5]; 0.1 mg·kg^−1 p.o., over 24 hr
  inhibition of cerebral FAAH, mean values: above 88.7%
[5]
  ED50 [95% CI] Brain: 4.3 [1.8, 9.9] μg·kg^−1

## CN(C(=O)n1cnc(-c2ccc[n+]([O-])c2)c1)C1CCCCC1 [BIA 10‐2474, 3‐(1‐(cyclohexyl (methyl)carbamoyl)‐1H‐imidazol‐4‐yl)pyridine 1‐oxide]
COS‐hFAAH cells
  detection in cell lysates: undetectable
  stability in cellular media over time: stable
[1]
  fold less potent than PF‐04457845 in inhibiting human FAAH in situ: 10 fold
[1]; IC50 [95% CI], incubation 1 hr
  IC50: 74.4 nM
[1]; IC50 [95% CI], incubation 3 hr
  IC50: 42.5 nM
[1]; IC50 [95% CI], incubation 24 hr
  IC50: 18 nM
[1]; IC50 values over all incubation times, intact cells expressing human FAAH
  IC50: 18 to 74 nM
[2]; 480 min
  ED50 [95% CI] Liver: 6.2 μg·kg^−1 and 6.2 [4.8, 7.9] μg·kg^−1
[2]; po, read-out: inhibition of liver FAAH
  inhibition at 0.1 mg/kg: > 96.5%
[3]; 0.1 mg·kg^−1 p.o.
  Brain AUClast: 11.3 ng·h/g
  Brain C max: 5.3 ng/g
[3]; 0.1 mg·kg^−1 p.o., equivalent of 5.3 ng·g^−1
  maximum level in brain: 18 nM
[3]; 0.1 mg·kg^−1 p.o., equivalent of 33.0 ng·ml^−1
  maximum level in plasma: 109 nM
[3]; 0.3 mg·kg^−1 p.o.
  Brain AUClast: 60.8 ng·h/g
  Brain C max: 21.6 ng/g
[3]; brain (without cerebellum), 0.1 mg/kg
  Tmax: 1 h
[3]; [6]
  Tmax: 1 h
  half-life: 1.75 h
[3]; plasma, 0.1 mg/kg
  AUC(0-t): 110 ng·h/mL
  Cmax: 33 ng/mL
  Tmax: 1 h
  half-life: 2.2 h
[3]; plasma, 0.3 mg/kg
  AUC(0-t): 338 ng·h/mL
  Cmax: 104 ng/mL
  Tmax: 1 h
  half-life: 1.9 h
[4]; IC50 [95% CI], pre‐incubation 0 min
  IC50: 1130 nM
[4]; IC50 [95% CI], pre‐incubation 5 min
  IC50: 1180 nM
[4]; IC50 [95% CI], pre‐incubation 15 min
  IC50: 626 nM
[4]; IC50 [95% CI], pre‐incubation 30 min
  IC50: 424 nM
[4]; IC50 [95% CI], pre‐incubation 45 min
  IC50: 360 nM
[4]; IC50 [95% CI], pre‐incubation 60 min
  IC50: 398 nM
[4]; IC50 values over all pre‐incubation times, rat brain membranes
  IC50: 360 to 1130 nM
[4]; rat brain membranes
  IC50 fold higher than those for JNJ‐42165279: 2–4 fold
[5]; 480 min
  ED50 [95% CI] Brain: 13.5 μg·kg^−1 and 13.5 [10.2, 17.7] μg·kg^−1
[5]; po, read-out: maximal inhibition of brain FAAH
  inhibition at 0.1 mg/kg: 91.4%

Reference: PMC7161550 (British Journal of Pharmacology, 2020)
